Results reported in ChEMBL document CHEMBL4513216, “Probing the Open Global Health Chemical Diversity Library for Multistage-Active Starting Points for Next-Generation Antimalarials” (ACS Infect Dis, 2020).

Assay: Toxicity liver stage against HepG2, at 10uM
Assay type: cell-based
Set-up: test concentration 10 uM, cell line HepG2-A16-CD81EGFP
Details: human, HepG2-A16-CD81EGFP cells; read-out: INHIBITION
Outline: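 Uninfected HepG2-A16-CD81EGFP cells, 3 × 10^3 per well, 1536-well, plated on prespotted compound at 10 μM final, parasite-free screening media added to match infected plates; puromycin 10 μM positive, DMSO 0.5% negative; run in parallel with 48 h PbLuc assay at 37 °C, 5% CO2; viability by CellTiter-Glo luminescence, normalized to controls.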

SMILES	cytotoxicity at 10 µM [%]
CCOc1no[n+]([O-])c1-c1ccccc1	-6.59
Cn1cc(CN2CCOC(Cc3cccc(F)c3)C2)cn1 (centres undefined)	-2.62
O=C(C1CC1)N1CC[C@H](c2nc3ccccc3o2)C1	-4.07
CSCCC(Nc1nc(C)cc(C)n1)C(=O)NC1CCCC1 (centres undefined)	-4.87
O=C(Cc1ccco1)N1CCC2(CCOCC2COCC2CC2)CC1 (centres undefined)	4.65
CN(C)CCOCC1CN(C(=O)c2ccccn2)Cc2ccnn2C1 (centres undefined)	-3.55
CS(=O)(=O)N[C@@H]1CN(Cc2ccoc2)C[C@@H]2CCCO[C@@H]21	13.2
COCC(=O)NCc1cc(=O)n2c(n1)CN(Cc1ccoc1)CCC2	-124
CC(C)CCN1C[C@H]2CCN(C(=O)NC3CCCC3)CC[C@H]2S1(=O)=O	4.87
Cc1ncsc1CN1CC[C@H]2OCC[C@@]2(C(=O)N2CCCC2)C1	7.63
Cc1cccc(CN2CC3(CCNCC3)OCC2=O)n1	-21.7
CC(C)(C)CC(=O)N1CC[C@@H]2[C@H](CC1)N(S(C)(=O)=O)CCS2(=O)=O	-8.68
CCn1cc(S(=O)(=O)NC2CCCC2)cn1	-7.31
Cc1cc(N2CCOC(c3ccc(C(N)=O)cn3)C2)ncn1 (centres undefined)	5.45
CNc1ccc(CC2CCCN(Cc3c[nH]cn3)C2)nn1 (centres undefined)	-1.71
Cc1cnc(-c2nc(O)c3c(n2)CN(C(=O)C2CCCC2)CC3)cn1	-1.39
Cc1ccc(C(=O)N2CCCCC2c2[nH]ncc2S(C)(=O)=O)s1 (centres undefined)	-11.4
CCc1nccn1-c1cccc(C2CCCN2S(=O)(=O)N(C)C)n1 (centres undefined)	-9.85
CN1CCN(C(=O)c2cncc(CC3CCCN(C)C3)c2)CC1 (centres undefined)	7.87
CN(C)C(=O)C1CN(Cc2cscn2)CCN(S(C)(=O)=O)C1 (centres undefined)	-6.46
CS(=O)(=O)c1ccc(NC(=O)NC2(c3ccccc3)CCC2)cc1	5.64
CNC(=O)CN1CCC(CN(C)Cc2ccccc2N(C)C)CC1	-6.23

SMILES	cytotoxicity at 10 µM [%]
CCN(CC)S(=O)(=O)NCC1COc2ccccc2O1 (centres undefined)	0.347
Cc1cc(NC(=O)NCc2nccn2C)ccc1OC(C)C	-2.74
CC(=O)c1cccc(OCCCC(=O)NC(C#N)CC(C)C)c1 (centres undefined)	-41.3
NC(=O)c1cnn2c1NCC(CNCC1(c3ccccc3)CCCC1)C2 (centres undefined)	-7.38
CC(C)C(C)NC(=O)CNc1cc2c(cc1Cl)NC(=O)CO2 (centres undefined)	0.529
CCn1cnnc1CNC(=O)NCC(C(C)C)N1CCC(C)CC1 (centres undefined)	-4.65
Cc1ccc(C(=O)N2CCC3(CCCC3)CC2)c(=O)[nH]1	2.24
CC(NC(=O)CNS(C)(=O)=O)c1ccccc1Oc1ccccc1 (centres undefined)	4.69
CCOCC(=O)NCc1cc(Br)ccc1OC(F)F	21.9
Cc1nc(CN2CCC(CNC(=O)C3(C)CCCC3)CC2)oc1C	7.66
CNC(=O)CN(C)C(=O)c1cc(Cl)c(Cl)n1C	4.4
CC(C)CNC(=O)Cn1cc(C(N)=O)c(-c2ccccc2)n1	-6.98
c1cnn(CC2CN(CCCOc3ccc4c(c3)OCO4)CCO2)c1 (centres undefined)	0.568
COc1c(Cl)cc(C(=O)NCCNc2ncccn2)cc1Cl	-9.32
CCOc1ccc(NC2CCN(C(C)C)C2=O)cn1 (centres undefined)	-17
CCOc1cccc(CCNC(=O)Cc2cccc(O)c2)n1	-5.26
CC(C)N(Cc1ccc(Cl)c(Cl)c1)C(=O)CCn1cncn1	6.63
Cc1ccc(CNC(=O)CCN2CCN(c3ccccn3)CC2)n1C	19.8
Cn1cnc2c1CCN(C(C(=O)N1CCCCC1)c1ccccc1)C2 (centres undefined)	-5.34
O=C(COCC1CC1)Nc1ncccc1O	11
O=C(NC1(C(=O)NC2CCCC2)CCCC1)c1ccc2[nH]ncc2c1	4.73
CNc1cc2c(nn1)CCN(C(=O)c1ccccc1-n1cccn1)C2	1.91

SMILES	cytotoxicity at 10 µM [%]
Cc1ccc(C(=O)NCC2CCCCO2)c(=O)[nH]1 (centres undefined)	-0.628
CCc1nncn1CCNC(=O)Nc1ccc(OC)c(C)c1	9.89
Cc1nsc(N2CCN(C(=O)Nc3cccc(C#N)c3)CC2)n1	-18.7
CN(c1ccc(CNc2c(Cl)cccc2C#N)cc1)S(C)(=O)=O	-66.9
FC(F)(F)C1CCc2nnc(CNCc3ccsc3)n2C1 (centres undefined)	0.847
NS(=O)(=O)CCNC(=O)c1nnn(-c2ccc(F)cc2)c1C1CC1	-14.3
O=C(NCC(F)(F)F)NC1CCCc2c1cnn2CCO (centres undefined)	4.44
COc1ccc(C(CO)NC(=O)Nc2cccc(C#N)c2)cc1 (centres undefined)	-17.9
Cc1cc(C)c2c(OCC(=O)NC(C)C)nn(C)c2n1	-7.25
O=C(NCC(O)c1ccc(F)c(F)c1)c1cccnc1O (centres undefined)	-13.6
CCc1ncncc1C(=O)NCCN1CCC(C)CC1	-15.6
CCc1cnc(N2C[C@@H]3[C@@H](C(=O)N(C)C)CCS(=O)(=O)[C@@H]3C2)nc1	-108
Cn1cc(C2COC3(CCN(C(=O)c4cccn4C)CC3)C2)cn1 (centres undefined)	-75.4
O=C(c1cscn1)N1CCC[C@]2(C[C@@H](OCC3CC3)CO2)C1	-69.9
CC(C)NC(=O)c1cc2c(c3ccccc3n2C)n1C(=O)N(C)C	-79.4
COCC(=O)N1CCCC2(CCN(c3ccsc3)C2=O)C1 (centres undefined)	6.66
c1ccc(CN2C[C@@H]3OCCN(CC4CCCO4)[C@@H]3C2)nc1 (some centres undefined)	0.616
CN(CCc1ccccc1)C(=O)CN1C(=O)OC[C@@H]1c1ccccc1	-47
O=C(O)c1ccc(C2CCCN(C(=O)c3ccc[nH]3)C2)cc1 (centres undefined)	-10.5
O=C(c1ccncc1F)N1CCCC(c2nccn2CC2CCC2)C1 (centres undefined)	5.94
O=C1CC2(CCN(CCCO)CC2)CN1Cc1ccc(F)c(F)c1	-7.73
Cc1ccccc1C1CCN(CCNC(=O)CS(C)(=O)=O)C1 (centres undefined)	-49.5

SMILES	cytotoxicity at 10 µM [%]
COc1cccc2c1OCC(C(=O)N(Cc1ccncc1)CC(C)C)C2 (centres undefined)	-13.9
Nc1ncc(C(=O)N2CCCC(N)CC2)c(-c2ccccc2)n1 (centres undefined)	-132
O=C1CC(NS(=O)(=O)N2CCOCC2)CN1Cc1ccc(F)cc1 (centres undefined)	-11
COCCc1ncc(CN2CCCC(C(=O)c3ccccc3)C2)cn1 (centres undefined)	-1.38
COCc1nc(C2CC2)nn1-c1ccccc1Cl	-0.808
Cc1ccsc1-c1cc(C(=O)O)cc(S(=O)(=O)NCc2ccccn2)c1	-63.8
Clc1ccc(CN2CCC(C3CCN(Cc4cccnc4)CC3)C2)cc1 (centres undefined)	11.3
Cc1ccc(C(=O)N2CCC3(CCC(=O)N(CC(N)=O)C3)CC2)cc1	-0.527
CN(C)CC1(O)CCCN(C(=O)c2cnc(-c3ccccn3)nc2)C1 (centres undefined)	-5.53
NC(=O)c1cncc(-n2ccc(-c3cnccn3)n2)c1	-11.9
O=C(c1cc(Br)ccc1Cl)N1CCN(Cc2ccco2)CC1	-49.4
CCC[C@@H]1CN(Cc2ccc(C(F)(F)F)nc2)C[C@H]1NS(C)(=O)=O	10.5
CN(C)C(=O)CCCNC(=O)C(c1cccc(F)c1)N(C)C (centres undefined)	-25.3
Cc1ccc(C(=O)N2CCC3(CCC(=O)N(CC(N)=O)C3)CC2)c(O)c1	-11.5
CC(C)Cc1noc(CN(C)C(=O)C2COc3ccccc3C2)n1 (centres undefined)	-9.12
C=Cc1ccc(C(=O)N2CCCC(Nc3ccc(F)cc3)C2)cc1 (centres undefined)	-22.1
Cc1noc(C)c1C1CCCN1C(=O)CN1CC2(CCNCC2)OC1=O (centres undefined)	-5.24
C[C@H](O)CNC(=O)c1cnc(-c2ccccc2)nc1O	-17.8
COc1ccc(CNCc2ccnc(N3CCCCC3)c2)cc1OC	0.222
CC(=O)c1cccc(OCC(=O)NS(=O)(=O)c2ccc(C)s2)c1	-8.29
Cc1cccc(NC2CCN(C(=O)Nc3cc(C)on3)CC2)n1	-13.7
Cc1cc(CN2CCN(c3nn4cc(C)nc4s3)CC2)on1	6.4

SMILES	cytotoxicity at 10 µM [%]
Cc1cnn(C2CCCN(C(=O)c3ccnc(-n4ccnc4)c3)C2)c1 (centres undefined)	-1.88
O=C(NCc1cccnc1)C1CC(=O)N(CC2CC2)C1 (centres undefined)	-3.46
O=C(NCCCn1cncn1)NCC(c1ccccc1)N1CCCC1 (centres undefined)	-3.99
CC1CCN(C(=O)CN(Cc2ccco2)C2CC2)CC1	-4.74
CN(Cc1ncc(-c2ccccc2)o1)CC1CCCN1c1cccnn1 (centres undefined)	3.75
Cc1ncc(CN(C)CCO)c2cc(C(=O)c3ccc(Br)cc3)oc12	-0.227
COc1ccc(Cn2c(C3CCNCC3)cc3cccnc32)cc1	-4.45
O=C(COc1ccccc1)N1C[C@@H](O)[C@H](N2CCCC2)C1	-6.54
CCN1CCCC12CCN(C(=O)c1ccsc1)CC2	-152
CN(Cc1ccco1)Cc1cncc2c1CCN(c1ncccn1)C2	-6.42
COCCN1CCN(Cc2ccncc2)c2ncccc2C1	-70.9
COCC1CN(Cc2ccc(C)o2)Cc2cnn(CC3CCOCC3)c21 (centres undefined)	1.87
Cn1cccc1C(=O)N1C[C@@H]2CCN(c3cccnc3)C[C@@H]2C1	-58.3
COCCNC(=O)C[C@@H]1COC[C@H]2CN(CC3CCOCC3)C[C@@H]12	-92.9
O=C([C@H]1C[C@H]2OCC[C@H]2N(Cc2cccnc2)C1)N1CCCCO1	-69.8
CCOCCN1Cc2ncn(C)c2C(COCC2CCOCC2)C1 (centres undefined)	-70.6
O=C1C[C@H]2[C@@H](CCN2C(=O)Cc2cccs2)N1Cc1ccncc1	6.12
CN(Cc1ccccc1)C1COC2(CCN(Cc3nccs3)CC2)C1 (centres undefined)	-19.5
Cc1cccc(C(=O)N2CC(C(=O)NCC3CC3)C3(CCOCC3)C2)n1 (centres undefined)	2.11
O=C(c1ccco1)N1C[C@H]2CCCN(Cc3cccs3)[C@H]2C1	5.71
CC(C)CN1CC[C@@H]2[C@H](CC1)N(C(=O)c1ccccc1)CCS2(=O)=O	-128
